Published values gathered from unrelated publications.
Protocols differ between the studies behind these lines.
Target: Receptor tyrosine-protein kinase erbB-4 (ERBB4, Homo sapiens, UniProt Q15303)

C1=C/COCc2cc(ccc2OCCN2CCCC2)Nc2nccc(n2)-c2cccc(c2)COC/1 — remaining binding (binding; 0.1 µM): 88%
C=CC(=O)N1CCC[C@@H](n2nc(-c3ccc(Oc4ccccc4)cc3)c3c(N)ncnc32)C1 — inhibition (enzyme activity; inhibitor; 1 µM): 100%
N#Cc1ccc(NC(=O)Nc2ccccc2)cc1 — remaining binding (cell-free assay; competition with immobilised ligand; 25 µM): 100%
Cc1ccc(NC(=O)c2ccnc(C(F)(F)F)c2)cc1-c1cc(OCCO)nc(N2CCOCC2)c1 — remaining binding (binding; competition with immobilised ligand; 1 µM): 99%
COc1ccc2oc(-c3ccc4nc(N)oc4c3)c/c(=N\c3ccccc3NC(=O)CCN)c2c1 — remaining binding (binding; 1 µM): 109%
COc1c(Cl)cccc1Nc1c(-c2ccncc2OC[C@@H]2COCCO2)[nH]c2c1C(=O)NCC2 — inhibition (enzyme activity; inhibitor; radiometric; 1 µM): > 80%
C#Cc1cc(-c2cc(Nc3nc(N[C@@H](C)c4ccc(F)cn4)ncc3Cl)n[nH]2)ccc1C=O — inhibition (enzyme activity; inhibitor; 0.2 µM): 54.3%
CCCCC(=O)Nc1ccc(-c2ccc3ncn(CCC)c(=O)c3c2)cn1 — remaining binding (binding; competition with immobilised ligand; 0.5 µM): 100%
CC#CC(=O)N1CCC[C@H]1c1nc(-c2ccc(C(=O)Nc3ccccn3)cc2)c2c(N)nccn12 — inhibition (enzyme activity; inhibitor; 1 µM): 96%
CN1CCN(C(=O)c2ccc(NC(=O)Nc3ccc(N(C)c4ccnc(Nc5ccc(CS(C)(=O)=O)cc5)n4)cc3)cc2)CC1 — remaining binding (binding; competition with immobilised ligand; 1 µM): 77%
C#Cc1cnc(Nc2ccnc(CO)c2)nc1Nc1ccccc1S(C)(=O)=NC#N (centres unmarked) — remaining signal (cell-free assay; 1 µM): 86%
